Measured values from different studies.
Lines come from different studies, so protocols differ.
Target: Cyclin-dependent kinase 13 (CDK13, Homo sapiens, UniProt Q14004)

Structure (SMILES) | assay | setting | remaining binding
CN(CCCC(F)(F)F)c1nccc(-c2cnn3ncccc23)n1 | binding | 1 µM | 100%
Cc1cnc(Nc2ccc(C(=O)N3CCC(N4CCCC4)CC3)cc2)nc1-c1cc2ccccc2s1 | binding, competition with immobilised ligand | 1 µM | 50%
O=C(Nc1cccnn1)N1CC(C/C=C/c2cncc(Oc3ccc(C(F)(F)F)cn3)n2)C1 | cell-free assay, competition with immobilised ligand | 1 µM | 98%
O=C(c1ccc(Nc2ncc(Cl)c(-c3cc4ccccc4s3)n2)cc1)N1CCC(N2CCCC2)CC1 | binding, competition with immobilised ligand | 1 µM | 36%
COc1ncc2cc3ccccc3nc2c1C#N | cell-free assay, competition with immobilised ligand | 5 µM | 92%
CN(C)C(=O)Cn1cc(-c2nc([C@@](C)(c3ccc(-c4cnc(N)nc4)cc3)C3CC3)no2)cn1 | cell-free assay, competition with immobilised ligand | 1 µM | 83%
c1cnn2ncc(-c3ccnc(N4CCC45COC5)n3)c2c1 | binding | 1 µM | 87%
COc1cnc(Nc2cccc(S(N)(=O)=O)c2)nc1N1CCN(c2ccccc2)CC1 | binding, competition with immobilised ligand | 1 µM | 21%
Nc1ncc2c(n1)-c1c([nH]c3ccc(C#CC4CC4)cc13)CCCC2 | binding, competition with immobilised ligand | 1 µM | 84%
COCCOc1nc(-c2ccc(Cl)nc2)nc2c1CN(C(=O)c1ncn3ccccc13)CC2 | cell-free assay, competition with immobilised ligand | 0.1 µM | 100%
CN(C)c1nccc(-c2cnn3ncccc23)n1 | binding | 1 µM | 84%
O=C(NCCCN1CCOCC1)c1ccc(Nc2nccc(-c3cc4ccccc4s3)n2)cc1 | binding, competition with immobilised ligand | 1 µM | 68%
N[C@H]1CCN(c2nccc(-c3cnn4ncccc34)n2)C1 | binding | 1 µM | 64%
c1cncc(-c2cccc(Nc3nccc(NC4CCCCC4)n3)c2)c1 | binding, competition with immobilised ligand | 10 µM | 100%
Cc1c(C(=O)O)cc(-c2ccc(C3CCNCC3)cc2)c2ccc(-c3ccc(C(F)(F)F)cc3)cc12 | binding, competition with immobilised ligand | 1 µM | 100%
C[C@@H]1CCN(c2nccc(-c3cnn4ncccc34)n2)C1 | binding | 1 µM | 72%
O=C(NCC1CCOCC1)c1n[nH]cc1NC(=O)c1c(F)cccc1F | binding, competition with immobilised ligand | 1 µM | 66%
CCCCN(CCCC)C(=O)CN1C[C@H](c2cc(OC)c3c(c2)OCO3)[C@@H](C(=O)O)[C@@H]1CC(C)(C)CCC | cell-free assay, competition with immobilised ligand | 1 µM | 52.5%
FC(F)(F)Oc1cccc(-c2cnc3ccc(-c4ccncc4)nn23)c1 | cell-free assay, competition with immobilised ligand | 5 µM | 99%
